ChEMBL document CHEMBL1134461, “Hexahydrochromeno[4,3-b]pyrrole derivatives as acetylcholinesterase inhibitors” (J Med Chem, 2001)

Target: T1, Acetylcholinesterase (Homo sapiens, UniProt P22303)
Experiment: Inhibitory activity against acetylcholinesterase in human erythrocytes
Assay type: cell-based
Outline: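 Ellman colorimetric assay with human erythrocyte enzyme (AChE or BChE), 0.035 unit/mL, in 0.1 M phosphate buffer pH 8.0 with 340 μM DTNB. Inhibitor preincubated with enzyme 20 min, then 550 μM acetylthiocholine iodide added. […] IC50 read graphically from log concentration–inhibition curves; pIC50 is the mean of two independent measurements.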

T1 sequence (P22303 whole entry): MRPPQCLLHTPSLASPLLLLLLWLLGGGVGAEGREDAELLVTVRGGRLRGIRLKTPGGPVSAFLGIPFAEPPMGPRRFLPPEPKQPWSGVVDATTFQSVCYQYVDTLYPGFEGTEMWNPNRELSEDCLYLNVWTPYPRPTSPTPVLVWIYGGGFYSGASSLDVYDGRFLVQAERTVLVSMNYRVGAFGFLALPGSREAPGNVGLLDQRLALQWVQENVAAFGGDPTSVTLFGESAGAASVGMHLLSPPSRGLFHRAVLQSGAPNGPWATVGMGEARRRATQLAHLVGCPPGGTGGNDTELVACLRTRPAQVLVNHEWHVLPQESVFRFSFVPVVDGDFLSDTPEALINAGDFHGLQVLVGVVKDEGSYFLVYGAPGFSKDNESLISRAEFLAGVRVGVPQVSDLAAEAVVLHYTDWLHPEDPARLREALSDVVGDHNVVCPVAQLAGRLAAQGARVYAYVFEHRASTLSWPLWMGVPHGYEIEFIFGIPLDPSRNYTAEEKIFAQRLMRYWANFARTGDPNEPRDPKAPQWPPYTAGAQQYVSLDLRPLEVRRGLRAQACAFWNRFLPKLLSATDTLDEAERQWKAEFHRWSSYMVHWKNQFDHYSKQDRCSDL

Row | SMILES | IC50 [nM]
1 | CNC(=O)Oc1ccc2c(c1)[C@@H]1[C@@H](CCN1C)CO2 | 16200
2 | CN1CC[C@H]2COc3c(O)cccc3[C@H]21 | 39800
3 | O=C(CCCCCCC(=O)NCCCCCCN1CC[C@H]2COc3ccccc3[C@H]21)NCCCCCCN1CC[C@H]2COc3ccccc3[C@H]21 | 9770
4 | CNC(=O)Oc1ccc2c(c1)OC[C@@H]1CC[N+](C)(C)[C@H]21 | 1820
5 | CNC(=O)Oc1ccc2c(c1)OC[C@@H]1CCN(C)[C@H]21 | 1950
6 | CNC(=O)Oc1cccc2c1OC[C@@H]1CCN(C)[C@H]21 (stereo in doubt; (-)-4) | 22.9
7 | CNC(=O)Oc1cccc2c1OC[C@@H]1CCN(C)[C@H]21 (stereo in doubt; (+)-4) | 74.1
8 | CNC(=O)Oc1cccc2c1OC[C@@H]1CCN(C)[C@H]21 (stereo in doubt; 4) [listing 1 of 2 here] | 29.5

Target: T1, Acetylcholinesterase

Row | SMILES | k3 [min⁻¹]
9 | CNC(=O)Oc1cccc2c1OC[C@@H]1CCN(C)[C@H]21 (stereo in doubt; 4) [listing 2 of 2 here] | 26.5

Target: T1, Acetylcholinesterase
Remark: another data set of the same source

Row | SMILES | Kc [nM]
10 | CNC(=O)Oc1ccc2c(c1)[C@]1(C)CCN(C)[C@@H]1N2C | 250
11 | CNC(=O)Oc1cccc2c1OC[C@@H]1CCN(C)[C@H]21 (stereo in doubt; 4) [listing 2 of 2 here] | 730
